Jurkat tox 60K: cytotoxicity toward Jurkat cells | Jurkat E6.1 viability, ATP luminescence, 48 h | inhibition, % at 4 µM | 56,000 compounds, 1.2% hits | AID 463;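 active means inhibition above the mean inhibition of all tested compounds plus 3 SD, cut at about 28% in these data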
Fibroblast inh: blocks proliferation of human lung fibroblasts; LL 47 human lung fibroblast viability, ATP luminescence; active compounds read low; viability, % at 10 µM; 85,000 compounds, 1.1% hits; AID 719;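 active means viability at or below 50% in the single dose screen; inactive means viability above 50%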;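 further: compound exposure lasted 72 h before the ATP readout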
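Test system: LL 47 human lung fibroblasts / Incubation: 72 h compound exposure at 37 °C after overnight plating / Technique: luminescent ATP detection, CellTiter-Glo / Compound dosing: 0.1% DMSO in all compound wells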
HUVEC prolif 384: human endothelial cell proliferation inhibition | 86,000 compounds, 1.1% hits | viability, % at 10 µM (by protocol) | HUVEC proliferation, CellTiter-Glo luminescence, 72 h; active compounds read low;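 active means viability at or below 30%; inactive means viability above 30%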
H69AR growth 86K: growth inhibitors of human H69AR lung tumor cells; H69AR lung tumor viability, ATP luminescence, 72 h; active compounds read low; viability, % at 10 µM; 85,000 compounds, 6% hits;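 active means viability at or below 40%; inactive means viability above 40%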;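 further: multidrug resistant small cell line overexpressing MRP-1 efflux transporter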
Numbers stand for hits; - = inactive; . = no result given. Compounds with a hit are over-represented: about 6.4% of the library has one in this group of screens.

SMILES	Jurkat tox 60K	Fibroblast inh	HUVEC prolif 384	H69AR growth 86K
CCOC(=O)c1ccc2nc(NC(=O)c3ccco3)sc2c1	-	-	-	-
COc1ccc(NC(=O)c2cc3c(-c4ccc(OC)c(OC)c4)nn(C)c3s2)cc1OC	.	-	-	9.7
COc1cccc(C2CC(c3ccccc3)Nc3ncnn32)c1 (configuration not stated)	-	-	-	-
CC1=CC(=O)C=C(C)C1=NOS(=O)(=O)c1ccccc1	.	1.4	1.1	0.7
CCOc1ccccc1-c1nc(-c2ccc(NC(=O)Cc3ccc(OC)cc3)cc2)no1	-	-	20	11
CC(Cc1ccccc1)NC(=O)CSc1nc2nc3c(cc2c(=O)n1-c1ccccc1)COC(C)(C)C3 (configuration not stated)	.	-	-	-
O=c1c2ccccc2nc2c3ccccc3c(NCCN3CCOCC3)nn12	.	33	-	19
CCOC(=O)N1CCN(C(=O)c2ccc(NS(C)(=O)=O)cc2)CC1	-	-	-	-
Cc1cc(C(=O)OCn2nnc3ccccc3c2=O)c(C)n1-c1ccccc1	-	-	-	-
COc1ccccc1-c1c(C#N)c(SCC(=O)N2CCCC2)nc(C)c1C(N)=O	.	-	-	-
O=C(CSc1nnc2c3c4c(sc3ncn12)CCCC4)NCc1ccco1	-	-	-	28.4
COC1(OC)C(/C=C/c2ccc(C)cc2)C(C#N)(C#N)C1(OC)OC (configuration not stated)	.	-	-	12.2
O=C(NCc1ccc2c(c1)OCO2)C1CCCN(S(=O)(=O)c2cccnc2)C1 (configuration not stated)	-	-	-	-
COc1cc(C(=O)N2CCC(NC(=O)C(Cc3ccc(C(C)C)cc3)NC(C)=O)CC2)cc(OC)c1OC (configuration not stated)	.	-	-	-
CC(C)(C)n1nnnc1C(c1cccs1)N1CCCc2ccccc21 (configuration not stated)	-	-	-	-
CCOC(=O)c1ccc2nc(NC(=O)C(C)C)sc2c1	-	-	-	34
Cc1cc(N2CCCC2=O)cc(C)c1S(=O)(=O)NCCOc1ccc(C(C)(C)C)cc1	.	-	-	33.0
Cc1cccc(-n2c(SCC(=O)Nc3ccc4c(c3)OCO4)nnc2-c2ccoc2C)c1	-	-	-	9.2
CCOC(=O)c1[nH]c2c(c1C)C(=O)CC(c1ccc(OC)c(OC)c1)C2 (configuration not stated)	.	-	-	-
Cn1c(-c2c(N)n(CCc3ccccc3)c3nc4ccccc4nc23)nc2ccccc21	.	-	-	36
CCc1nnc(NC(=O)CSc2nc3c(c(=O)n2CC)SC(C)C3)s1 (configuration not stated)	-	-	-	-
Nc1cc2c(cc1C(=O)c1ccccc1)OCCO2	.	-	-	-
COc1cc(C(=O)N2CCN(c3cc(Cl)ccc3Cl)CC2)cc(OC)c1OC	60.6	-	-	33.2
CCn1c(=O)cc(C(=O)OC)sc1=Nc1ccc(F)c(F)c1	-	16	-	0.7
CC(C)(C)C(=O)COC(=O)CNC(=O)c1ccc(Oc2ccccc2)cc1	.	-	-	-
SMILES	Jurkat tox 60K	Fibroblast inh	HUVEC prolif 384	H69AR growth 86K
Nc1nc(NC(=O)Cc2ccccc2)nn1-c1ccccc1	.	-	-	-
O=c1c2[nH]c3ccccc3c2ncn1C1CCCCC1	-	-	-	-
N=c1c2c(-c3ccccc3)c(-c3ccccc3)n(Cc3ccco3)c2ncn1CCO	.	-	-	17.4
Cc1ccccc1S(=O)(=O)Cc1ccc(C(=O)N2CCN(c3cccc(C)c3C)CC2)o1	93.4	.	.	.
CC(Sc1nnc(-c2cccs2)n1Cc1ccccc1)C(=O)NCc1ccc2c(c1)OCO2 (configuration not stated)	.	-	-	30
CS(=O)(=O)N(Cc1ccccc1)c1ccc(C(=O)NCc2ccccc2)cc1	.	-	-	-
CCCC1CCc2c(sc(NC(=O)OCC)c2C#N)C1 (configuration not stated)	.	-	-	28
CC1Cc2ccccc2N1C(=O)C1CCCN(S(=O)(=O)c2cccc3cccnc23)C1 (configuration not stated)	-	-	-	36.7
Cc1nn(C)c(C)c1NC(=O)CN1CCC(O)(c2ccc3c(c2)OCO3)CC1	-	-	-	-
Cc1cc(OCC(=O)NC(C)C)cc(C)c1Cl	.	-	-	-
Cc1ccc(C(=O)NC(C)(COc2nonc2C)COc2nonc2C)cc1	-	-	-	-
COc1ccc2nc3oc(C(=O)Nc4ccc(OC)c(OC)c4)cc3cc2c1	.	-	-	-
COc1ccc(C2CC(=O)c3cnc(N4CCN(Cc5ccccc5)CC4)nc3C2)cc1 (configuration not stated)	-	.	.	.
COc1ccc(-c2nnc(SCC(=O)Nc3sc4c(c3C#N)CCCC4)n2-c2ccccc2)cc1	.	27	3.7	2.3
Clc1ccc(C2CC(c3ccccc3)Nc3ncnn32)cc1 (configuration not stated)	-	-	-	28.3
O=[N+]([O-])/C=C/c1c(OCc2ccccc2)ccc2ccccc12	.	7.6	27	2.8
O=C(CCn1c(=O)oc2ccccc21)N1CCc2ccccc21	-	-	-	-
COc1ccc(NC2CC(=O)N(CCc3ccccc3)C2=O)cc1 (configuration not stated)	.	-	-	-
Oc1ccccc1/C=N/Nc1nccnc1Cl	.	32	-	-
COc1ccc(Cl)cc1-c1nc(-c2ccc(NC(=O)c3ccncc3)cc2)no1	-	.	.	.
COc1ccccc1N1CCN(C(=O)c2ccoc2C)CC1	-	-	-	-
CCN(CC(O)Cn1c2ccccc2c2ccccc21)S(=O)(=O)c1ccc(C)cc1 (configuration not stated)	.	-	27	27
Cc1ccc(CNC(=O)c2oc3ccc(S(=O)(=O)N4CCOCC4)cc3c2C)cc1	.	-	-	31.1
Cc1ccccc1/C=c1\s/c(=C\C(=O)C(C)(C)C)[nH]c1=O	.	-	-	18.7
Cc1ccc2c(c1)c1ncnc(N3CCC4(CC3)OCCO4)c1n2C	-	-	-	29.3
SMILES	Jurkat tox 60K	Fibroblast inh	HUVEC prolif 384	H69AR growth 86K
COc1cc(C(=O)Nc2ccc(NC(=O)C(C)C)nc2)cc(OC)c1OC	-	-	-	-
COC(=O)CS(=O)(=O)c1nnc([C@H](Cc2ccccc2)NC(=O)OC(C)(C)C)o1	-	0.9	-	0.3
Cc1nc2c(C(=O)NCCC(C)C)c[nH]n2c(=O)c1Cc1ccccc1F	.	-	12	-
COc1ccccc1NS(=O)(=O)c1cc(Cl)ccc1OC	-	-	-	-
Cc1ccc(C(C#N)c2ccc3c(C(F)(F)F)cc(C(F)(F)F)nc3n2)cc1 (configuration not stated)	.	-	-	23.9
COc1ccc(S(=O)(=O)N(C)CC(=O)O)c2ccccc12	-	-	-	-
CCOCC(=O)Nc1nc(-c2ccccc2)c(CC)s1	.	-	-	-
CC1CC(Nc2ccccc2)c2ccccc2N1C(=O)c1cccnc1 (configuration not stated)	.	-	-	-
CCOC(=O)N1CCN(C(=O)c2cnn3c(C(F)F)cc(-c4ccc(C)cc4)nc23)CC1	-	-	-	-
